Source: ChEMBL document CHEMBL4689842, “EUbOPEN Chemogenomics Library wave 1” (2021)

Tested on: U2OS
Experiment: Multiplex assay against U2OS
Assay type: toxicity, cell-based
Details: human
Procedure, shortened: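 On a CQ1 microscope at 37°C and 5% CO2, live cells were imaged after compound addition. They had been stained at seeding with Hoechst33342, BioTracker Green Microtubule Cytoskeleton Dye, MitoTracker Red and Annexin V Alexa Fluor 680. CellPathfinder machine-learning gating assigned cells to Hoechst high-intensity objects or normal cells, normal cells to healthy, pyknosed or fragmented nuclei, and pyknosed cells to mitotic or apoptotic. Tubulin, mitochondrial-mass and membrane-permeability phenotypes are per cents of healthy-nucleus cells.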

[1] = 12 h, 1 µM, compound concentration 1 uM, replicate 1
[2] = 12 h, 1 µM, compound concentration 1 uM, replicate 2
[3] = 12 h, 10 µM, compound concentration 10 uM, replicate 1
[4] = 12 h, 10 µM, compound concentration 10 uM, replicate 2
[5] = 24 h, 1 µM, compound concentration 1 uM, replicate 1
[6] = 24 h, 1 µM, compound concentration 1 uM, replicate 2
[7] = 24 h, 10 µM, compound concentration 10 uM, replicate 1
[8] = 24 h, 10 µM, compound concentration 10 uM, replicate 2
[9] = 48 h, 1 µM, compound concentration 1 uM, replicate 1
[10] = 48 h, 1 µM, compound concentration 1 uM, replicate 2
[11] = 48 h, 10 µM, compound concentration 10 uM, replicate 1
[12] = 48 h, 10 µM, compound concentration 10 uM, replicate 2

## Cn1cc(-c2[nH]c3cc(NC(=O)[C@H](N)C4CCCCC4)cc4c3c2C=NNC4=O)cn1
[1]
  Population Apoptotic (%): 44%
  Population Fragmented Nuclei (%): 11%
  Population Healthy Nuclei (%): 76%
  Population Hoechst High Intensity Objects (%): 3%
  Population Membrane Permeable-Phenotype (%): 6%
  Population Mitochondria Different-Phenotype (%): 4%
  Population Mitotic Cells (%): 55%
  Population Normal (%): 96%
  Population Pyknosed Nuclei (%): 11%
  Population Tubulin-Different-Phenotype (%): 16%
  Total Cell Count: 123
[2]
  Population Apoptotic (%): 33%
  Population Fragmented Nuclei (%): 13%
  Population Healthy Nuclei (%): 72%
  Population Membrane Permeable-Phenotype (%): 4%
  Population Mitochondria Different-Phenotype (%): 7%
  Population Mitotic Cells (%): 66%
  Population Pyknosed Nuclei (%): 13%
  Population Tubulin-Different-Phenotype (%): 12%
  Total Cell Count: 51
[3]
  Population Apoptotic (%): 47%
  Population Fragmented Nuclei (%): 14%
  Population Healthy Nuclei (%): 60%
  Population Hoechst High Intensity Objects (%): 6%
  Population Membrane Permeable-Phenotype (%): 7%
  Population Mitochondria Different-Phenotype (%): 34%
  Population Mitotic Cells (%): 52%
  Population Normal (%): 93%
  Population Pyknosed Nuclei (%): 25%
  Population Tubulin-Different-Phenotype (%): 28%
  Total Cell Count: 247
[4]
  Population Apoptotic (%): 69%
  Population Fragmented Nuclei (%): 37%
  Population Healthy Nuclei (%): 42%
  Population Hoechst High Intensity Objects (%): 9%
  Population Membrane Permeable-Phenotype (%): 21%
  Population Mitochondria Different-Phenotype (%): 53%
  Population Mitotic Cells (%): 30%
  Population Normal (%): 90%
  Population Pyknosed Nuclei (%): 19%
  Population Tubulin-Different-Phenotype (%): 57%
  Total Cell Count: 91
[5]
  Population Apoptotic (%): 46%
  Population Fragmented Nuclei (%): 9%
  Population Healthy Nuclei (%): 80%
  Population Membrane Permeable-Phenotype (%): 5%
  Population Mitochondria Different-Phenotype (%): 3%
  Population Mitotic Cells (%): 53%
  Population Pyknosed Nuclei (%): 9%
  Population Tubulin-Different-Phenotype (%): 14%
  Total Cell Count: 121
[6]
  Population Apoptotic (%): 43%
  Population Fragmented Nuclei (%): 13%
  Population Healthy Nuclei (%): 70%
  Population Hoechst High Intensity Objects (%): 3%
  Population Membrane Permeable-Phenotype (%): 9%
  Population Mitochondria Different-Phenotype (%): 6%
  Population Mitotic Cells (%): 56%
  Population Normal (%): 96%
  Population Pyknosed Nuclei (%): 15%
  Population Tubulin-Different-Phenotype (%): 15%
  Total Cell Count: 52
[7]
  Population Apoptotic (%): 67%
  Population Fragmented Nuclei (%): 17%
  Population Healthy Nuclei (%): 43%
  Population Hoechst High Intensity Objects (%): 8%
  Population Membrane Permeable-Phenotype (%): 10%
  Population Mitochondria Different-Phenotype (%): 16%
  Population Mitotic Cells (%): 32%
  Population Normal (%): 91%
  Population Pyknosed Nuclei (%): 39%
  Population Tubulin-Different-Phenotype (%): 19%
  Total Cell Count: 293
[8]
  Population Apoptotic (%): 86%
  Population Fragmented Nuclei (%): 34%
  Population Healthy Nuclei (%): 29%
  Population Hoechst High Intensity Objects (%): 16%
  Population Membrane Permeable-Phenotype (%): 44%
  Population Mitochondria Different-Phenotype (%): 61%
  Population Mitotic Cells (%): 13%
  Population Normal (%): 83%
  Population Pyknosed Nuclei (%): 36%
  Population Tubulin-Different-Phenotype (%): 55%
  Total Cell Count: 106
[9]
  Population Apoptotic (%): 45%
  Population Fragmented Nuclei (%): 7%
  Population Healthy Nuclei (%): 81%
  Population Hoechst High Intensity Objects (%): 3%
  Population Membrane Permeable-Phenotype (%): 2%
  Population Mitochondria Different-Phenotype (%): 3%
  Population Mitotic Cells (%): 54%
  Population Normal (%): 96%
  Population Pyknosed Nuclei (%): 10%
  Population Tubulin-Different-Phenotype (%): 17%
  Total Cell Count: 124
[10]
  Population Apoptotic (%): 42%
  Population Fragmented Nuclei (%): 15%
  Population Healthy Nuclei (%): 55%
  Population Hoechst High Intensity Objects (%): 5%
  Population Membrane Permeable-Phenotype (%): 16%
  Population Mitochondria Different-Phenotype (%): 18%
  Population Mitotic Cells (%): 57%
  Population Normal (%): 94%
  Population Pyknosed Nuclei (%): 28%
  Population Tubulin-Different-Phenotype (%): 24%
  Total Cell Count: 56
[11]
  Population Apoptotic (%): 83%
  Population Fragmented Nuclei (%): 20%
  Population Healthy Nuclei (%): 31%
  Population Hoechst High Intensity Objects (%): 13%
  Population Membrane Permeable-Phenotype (%): 13%
  Population Mitochondria Different-Phenotype (%): 20%
  Population Mitotic Cells (%): 16%
  Population Normal (%): 86%
  Population Pyknosed Nuclei (%): 48%
  Population Tubulin-Different-Phenotype (%): 21%
  Total Cell Count: 395
[12]
  Population Apoptotic (%): 100%
  Population Fragmented Nuclei (%): 40%
  Population Hoechst High Intensity Objects (%): 20%
  Population Membrane Permeable-Phenotype (%): 66%
  Population Mitochondria Different-Phenotype (%): 61%
  Population Mitotic Cells (%): 0%
  Population Normal (%): 79%
  Population Pyknosed Nuclei (%): 28%
  Population Tubulin-Different-Phenotype (%): 77%
  Total Cell Count: 103
